We go through 29 molecules from ChEMBL document CHEMBL1126632, “Synthesis and dopamine antagonist activity of 2-thioether derivatives of the ergoline ring system” (J Med Chem, 1993).

Bounds are passed on as bounds.

What all share (type): functional
Experiment [1] has as its system Rattus norvegicus. As to the kind of experiment: Conditioned avoidance response in rats after oral administration. In short, it runs like this:
(§1)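 Wistar rats (120-130 g) trained in a shuttle box to cross on a 5-s buzzer; failure within 1 s after the buzzer gave a mild shock. Only well-conditioned animals were used, in groups of five, dosed orally 1 h 50 min before testing. After 10-min habituation they were tested for 20 min. Blockade = shocks received as % of stimuli; EDmin reported.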

In a further experiment the test system is Mus musculus. Nature of the experiment: Tested for the apomorphine climbing behavior in mice after oral administration. In short, it runs like this:
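Female TO mice (20-25 g), groups of eight, dosed orally with compound or vehicle, then habituated 60 min in wire-mesh cylinders. Apomorphine 2.5 mg/kg sc given; from 10 min later, climbing scored 0-4 (paws on cage) at 5-min intervals for 20 min.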

The test system of experiment [2] is Rattus norvegicus. As to the kind of experiment: Compound was tested for the Conditioned avoidance response (CAR) in rats after oral administration; ip administration.
Experiment [3] deals with Rattus norvegicus. Nature of the experiment: Percent change in serum prolactin in adult male Dawley rats after intraperitoneal administration. The method, boiled down: (§2)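 Adult male Sprague-Dawley rats, groups of 10, given compound in 0.5% lactic acid or vehicle ip 2 h before decapitation. Trunk blood clotted at 4 °C and centrifuged. Serum prolactin measured by NIAMDD radioimmunoassay kit against rat prolactin reference NIAMDD-RP-1. Result expressed as % change from controls run in the same experiment. Means compared by Student's test.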

For experiment [4], the system named is Rattus norvegicus. Nature of the experiment: Compound was tested for the presence of catalepsy (CAT) in rats after oral administration; ip administration.
Experiment [5] deals with Rattus norvegicus. As to the kind of experiment: Tested for the presence of catalepsy(CAT) in rats after oral administration. The method, boiled down: (§3)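 Wistar rats (180-190 g), groups of eight, compound given orally in distilled water or 0.5% carboxymethyl cellulose. Front paws placed on a 1.5 cm rod 7 cm high at 0.5, 1, 1.5, 2, 3, 4 and 5 h; time held recorded up to 20 min and scored 0-5. Maximum score per animal summed (group maximum 40); EDmin = lowest dose exceeding a threshold score.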

Experiment [6] deals with Rattus norvegicus. Nature of the experiment: Tested for the amphetamine induced stereotyped behavior in rats after oral administration. The method, boiled down:
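Wistar rats, groups of eight, given d-amphetamine sulfate 10 mg/kg ip 1 h after test compound. Stereotypy scored 1-8 at eight time points up to 4 h, and the group mean taken at each time. EDmin = lowest dose reducing stereotypy by more than 25% versus amphetamine-treated controls.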

The species named for experiment [7] is Rattus norvegicus. Nature of the experiment: Compound was tested for the Conditioned avoidance response (CAR) in rats. The method, boiled down:
as §1

The test system of experiment [8] is Rattus norvegicus. As to the kind of experiment: % change in serum prolactin in adult male Dawley rats after intraperitoneal administration. The method, boiled down: as §2
Experiment [9] concerns Rattus norvegicus. Nature of the experiment: Compound was tested for the presence of catalepsy (CAT) in rats after oral administration. In short, it runs like this:
as §3

Experiment [10] is filed under the species Rattus norvegicus. Nature of the experiment: Compound was tested for the % change in serum prolactin in adult male Dawley rats.(not significant). The method, boiled down:
as §2

In the experiment on Rattus norvegicus [1], `C[C@@H]1C[C@@H]2c3cccc4[nH]cc(c34)C[C@H]2N(C)C1` had an EDmin above 40 mg/kg.

Take `CSc1[nH]c2cc(O)cc3c2c1C[C@@H]1[C@@H]3C=C(C)CN1C`: the EDmin with Mus musculus, in the experiment on Rattus norvegicus [2] and with Rattus norvegicus [4] was 25 mg/kg throughout. The Change in the experiment on Rattus norvegicus [3] is -50%.

Turning to `CSc1[nH]c2cccc3c2c1C[C@@H]1[C@@H]3C[C@@H](C)CN1C`, the EDmin in the experiment with Mus musculus was found to be 40 mg/kg; in the experiment on Rattus norvegicus [1], 5 mg/kg; in the experiment with Rattus norvegicus [5], 20 mg/kg; with Rattus norvegicus [6] it was 5 mg/kg. Besides, the Change in the experiment with Rattus norvegicus [3] stood at 570%.

As to `CCSc1[nH]c2cccc3c2c1C[C@@H]1[C@@H]3C=C(C)CN1C`, the values for the EDmin in the experiment with Mus musculus, in the experiment on Rattus norvegicus [1] and in the experiment with Rattus norvegicus [5] were above 100 mg/kg, 25 mg/kg and 40 mg/kg, respectively. Besides, the Change with Rattus norvegicus [3] is listed as 67%.

Consider `CSc1[nH]c2cccc3c2c1C[C@@H]1[C@@H]3C=C(CO)CN1C`, for which the EDmin with Mus musculus was above 25 mg/kg; in the experiment with Rattus norvegicus [2], 6 mg/kg; in the experiment with Rattus norvegicus [4] it was 12.5 mg/kg. For the same molecule, the Change in the experiment on Rattus norvegicus [3] is given as 481%.

As to `CSc1[nH]c2cccc3c2c1C[C@@H]1[C@@H]3C[C@H](C)CN1C`, the EDmin with Mus musculus is above 25 mg/kg; in the experiment on Rattus norvegicus [1] it was 40 mg/kg. Besides, in the experiment with Rattus norvegicus [3], the Change was found to be 63%.

As to `CCN1CC(C)=C[C@@H]2c3cccc4[nH]c(SC)c(c34)C[C@H]21`, the EDmin with Mus musculus was 100 mg/kg; in the experiment with Rattus norvegicus [1] it was 25 mg/kg. The Change in the experiment with Rattus norvegicus [3] is -65%.

For the molecule `CC1=C[C@@H]2c3cccc4[nH]c(Sc5ccccc5)c(c34)C[C@H]2N(C)C1`, the EDmin came out at 25 mg/kg in the experiment with Mus musculus, 2.5 mg/kg in the experiment with Rattus norvegicus [1], 10 mg/kg in the experiment with Rattus norvegicus [5] and 20 mg/kg in the experiment on Rattus norvegicus [6]. Moreover, in the experiment with Rattus norvegicus [3], the Change turned out to be 141%.

`CCCSc1[nH]c2cccc3c2c1C[C@@H]1[C@@H]3C[C@@H](C)CN1C` returned an EDmin in the experiment with Rattus norvegicus [1] above 50 mg/kg. Besides, the Change with Rattus norvegicus [3] is on record as 76%.

As to `CC1=C[C@@H]2c3cccc4[nH]c([S+](C)[O-])c(c34)C[C@H]2N(C)C1` (stereo partly specified), the EDmin in the experiment with Mus musculus is above 100 mg/kg; in the experiment with Rattus norvegicus [1] it was above 50 mg/kg. In addition, the Change in the experiment with Rattus norvegicus [3] is 98%.

In the case of `CC1=C[C@@H]2c3cccc4[nH]c(SC(C)C)c(c34)C[C@H]2N(C)C1`, the results for the EDmin in the experiment with Rattus norvegicus [1], in the experiment filed under Rattus norvegicus [7] and in the experiment on Rattus norvegicus [6] were 10 mg/kg, 2.5 mg/kg and 10 mg/kg, respectively. Further, the Change with Rattus norvegicus [3] turned out to be 132%.

As for `CCCCCCSc1[nH]c2cccc3c2c1C[C@@H]1[C@@H]3C=C(C)CN1C`, the EDmin with Mus musculus is above 100 mg/kg; with Rattus norvegicus [1] it was 50 mg/kg. For the same molecule, the Change in the experiment on Rattus norvegicus [3] is reported as -4%.

Take `CC1=C[C@@H]2c3cccc4[nH]c(Sc5ccc(Cl)cc5)c(c34)C[C@H]2N(C)C1`: the EDmin with Mus musculus is above 100 mg/kg; in the experiment on Rattus norvegicus [1] it was 100 mg/kg.

With `CC1=C[C@@H]2c3cccc4[nH]c(S(C)(=O)=O)c(c34)C[C@H]2N(C)C1`, the EDmin in the experiment with Mus musculus was above 100 mg/kg; in the experiment with Rattus norvegicus [1], above 50 mg/kg. In the experiment with Rattus norvegicus [8], the Change is 30%.

In the case of `CCCN1CC(C)=C[C@@H]2c3cccc4[nH]c(SC)c(c34)C[C@H]21`, the EDmin with Mus musculus was above 50 mg/kg. In addition, the Change with Rattus norvegicus [3] is -74%.

As to `COc1ccc(Sc2[nH]c3cccc4c3c2C[C@@H]2[C@@H]4C=C(C)CN2C)cc1`, the EDmin in the experiment with Mus musculus was above 100 mg/kg; with Rattus norvegicus [1] it was above 80 mg/kg. Besides, the Change in the experiment with Rattus norvegicus [8] worked out at 31%.

In the experiment with Rattus norvegicus [1], `C[C@H]1C[C@@H]2c3cccc4[nH]cc(c34)C[C@H]2N(C)C1` registered an EDmin above 50 mg/kg.

In turn, `CCCSc1[nH]c2cccc3c2c1C[C@@H]1[C@@H]3C=C(C)CN1C` displayed an EDmin with Mus musculus above 50 mg/kg.

Turning to `C[C@H]1C[C@@H]2c3cccc4[nH]c(Sc5ccccc5)c(c34)C[C@H]2N(C)C1`, the EDmin with Mus musculus and in the experiment with Rattus norvegicus [1] was above 50 mg/kg in each case. In the experiment with Rattus norvegicus [3], the Change is reported as 15%.

Regarding `CSc1c2c3c(cccc3n1CO)[C@H]1C=C(C)CN(C)[C@@H]1C2`, the EDmin in the experiment with Mus musculus was above 100 mg/kg; in the experiment on Rattus norvegicus [1], 20 mg/kg; in the experiment on Rattus norvegicus [9], 80 mg/kg. Also, the Change in the experiment with Rattus norvegicus [3] is reported as 91%.

Take `CSc1[nH]c2cccc3c2c1C[C@H]1NCC(C)=C[C@H]31`: the EDmin in the experiment with Mus musculus was 50 mg/kg; in the experiment with Rattus norvegicus [1], above 50 mg/kg. Moreover, the Change in the experiment on Rattus norvegicus [8] is 24%.

`CSc1[nH]c2cccc3c2c1C[C@@H]1[C@@H]3C=C(C)CN1C`: the EDmin stood at 50 mg/kg in the experiment on Mus musculus, 2.5 mg/kg with Rattus norvegicus [1], 10 mg/kg in the experiment with Rattus norvegicus [5] and 5 mg/kg in the experiment with Rattus norvegicus [6]. In addition, the Change with Rattus norvegicus [3] was 532%.

The molecule `CCCN1C[C@H](C)C[C@@H]2c3cccc4[nH]c(SC)c(c34)C[C@H]21` had an EDmin in the experiment on Rattus norvegicus [1] above 50 mg/kg.

`CSc1c2c3c(cccc3n1C)[C@H]1C=C(C)CN(C)[C@@H]1C2`: the EDmin in the experiment on Mus musculus and in the experiment on Rattus norvegicus [1] was 100 mg/kg in each case. Further, in the experiment listed under Rattus norvegicus [10], the Change is reported as -23%.

In the case of `CC1=C[C@@H]2c3cccc4[nH]c(SCc5ccccc5)c(c34)C[C@H]2N(C)C1`, the EDmin was 100 mg/kg in the experiment with Mus musculus, 25 mg/kg in the experiment with Rattus norvegicus [1] and 80 mg/kg in the experiment with Rattus norvegicus [5]. Also, the Change in the experiment on Rattus norvegicus [8] was -9%.

Consider `C[C@@H]1C[C@@H]2c3cccc4[nH]c(Sc5ccccc5)c(c34)C[C@H]2N(C)C1`, for which the EDmin in the experiment on Rattus norvegicus [1] worked out at 20 mg/kg; in the experiment listed under Rattus norvegicus [7] it was 10 mg/kg; in the experiment with Rattus norvegicus [6], 20 mg/kg. The Change in the experiment with Rattus norvegicus [3] is 106%.

As for `CN(C)CCCN1c2ccccc2Sc2ccc(Cl)cc21` [CHLORPROMAZINE], the EDmin with Rattus norvegicus [1] and in the experiment with Rattus norvegicus [9] was 10 mg/kg in each case.

`CN1CCN(C2=Nc3cc(Cl)ccc3Nc3ccccc32)CC1` [CLOZAPINE]: the EDmin worked out at 20 mg/kg with Mus musculus, 30 mg/kg with Rattus norvegicus [1], 80 mg/kg in the experiment on Rattus norvegicus [9] and 40 mg/kg with Rattus norvegicus [6]. The Change with Rattus norvegicus [3] was 1.6%.

`O=C(CCCN1CCC(O)(c2ccc(Cl)cc2)CC1)c1ccc(F)cc1` [HALOPERIDOL]: the EDmin worked out at 1 mg/kg with Mus musculus, 0.5 mg/kg in the experiment on Rattus norvegicus [1] and 0.5 mg/kg in the experiment with Rattus norvegicus [9]. The Change in the experiment with Rattus norvegicus [3] was found to be 1413%.
